Values after ≈ are worked out from the molar mass of the structure shown.
Key:
Assay type in all cases: functional
Homo sapiens [1] = species: Homo sapiens; experiment: Potency relative to flurbiprofen in inhibiting collagen-induced platelet aggregation in human platelet-rich plasma (PRP)
Outline: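 Ratio of activity to flurbiprofen, the internal standard run alongside each day. The IC50 was approximate, from 1/2 log concentration intervals, for collagen-induced aggregation in human PRP. PRP came from citrated blood (200g, 10 min, 10 °C), with platelets adjusted to 3×10^5/mm³ using autologous PPP (2000g, 10 min, 10 °C).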

Homo sapiens [2] = species: Homo sapiens; experiment: In vitro inhibition of collagen-induced platelet aggregation in human platelet-rich plasma (PRP)
Outline: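 Citrated human blood spun at 200g, 10 min, 10 °C to give PRP. A further spin at 2000g, 10 min, 10 °C gave PPP, used to adjust the platelet count to 3×10^5/mm³. Collagen triggered aggregation. Approximate IC50 was read from 1/2 log steps of drug concentration. Flurbiprofen served as internal standard for day-to-day variation in platelet sensitivity.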

Homo sapiens [3] = species: Homo sapiens; experiment: Percent inhibition of collagen-induced Platelet aggregation in human platelet-rich plasma (PRP) at a concentration of 0.01 ug/mL
Homo sapiens [4] = species: Homo sapiens; experiment: Percent inhibition of collagen-induced Platelet aggregation in human platelet-rich plasma (PRP) at a concentration of 0.032 ug/mL
Homo sapiens [5] = species: Homo sapiens; experiment: Percent inhibition of collagen-induced Platelet aggregation in human platelet-rich plasma (PRP) at a concentration of 0.001 ug/mL

| SMILES | IC50 (Homo sapiens [2]) [µg/mL] | Relative potency (Homo sapiens [1]) | inhibition at 0.01 µg/mL (Homo sapiens [3]) [%] | inhibition at 0.032 µg/mL (Homo sapiens [4]) [%] | inhibition at 0.001 µg/mL (Homo sapiens [5]) [%] |
| --- | --- | --- | --- | --- | --- |
| COc1ccc(-c2snnc2-c2ccc(OC)cc2OC)cc1 | 0.032 (≈ 0.0974 µM) | 3.1 |  |  |  |
| c1ccc(-c2nnsc2-c2ccc3c(c2)OCO3)cc1 | 3.2 (≈ 11.3 µM) | 0.03 |  |  |  |
| COc1ccc(-c2csnn2)cc1 | 3.2 (≈ 16.6 µM) | 0.03 |  |  |  |
| COc1ccc(-c2nnsc2-c2ccc(OC)cc2)cc1 | 0.001 (≈ 0.00335 µM) | 100 | 90 | 55.4 | 32.4 |
| c1ccc(-c2csnn2)cc1 | 3.2 (≈ 19.7 µM) | 0.03 |  |  |  |
| COc1ccc(-c2snnc2-c2ccc(SC)cc2)cc1 | 0.032 (≈ 0.102 µM) | 3.1 |  |  |  |
| COc1ccc(-c2nnsc2-c2cccs2)cc1 | 1 (≈ 3.64 µM) | 0.1 |  |  |  |
| c1ccc(-c2cnns2)cc1 | 3.2 (≈ 19.7 µM) | 0.03 |  |  |  |
| CC(=O)Oc1ccccc1C(=O)O [ASPIRIN] |  | 0.01 |  |  |  |

Further lines, with some results ahead:

| IC50 (Homo sapiens [2]) [µg/mL] | SMILES | Relative potency (Homo sapiens [1]) | inhibition at 0.01 µg/mL (Homo sapiens [3]) [%] | inhibition at 0.032 µg/mL (Homo sapiens [4]) [%] | inhibition at 0.001 µg/mL (Homo sapiens [5]) [%] |
| --- | --- | --- | --- | --- | --- |
| 3.2 | Cl.Cl.Nc1ccc(-c2nnsc2-c2ccc(N)cc2)cc1 | 0.03 |  |  |  |
| 0.01 (≈ 0.0308 µM) | CN(C)c1ccc(-c2nnsc2-c2ccc(N(C)C)cc2)cc1 | 10 |  |  |  |
| 3.2 (≈ 11.8 µM) | Oc1ccc(-c2nnsc2-c2ccc(O)cc2)cc1 | 0.03 |  |  |  |
| 3.2 (≈ 12.8 µM) | c1csc(-c2nnsc2-c2cccs2)c1 | 0.03 |  |  |  |
| 0.01 (≈ 0.0373 µM) | COc1ccc(-c2nnsc2-c2ccccc2)cc1 | 10 |  |  |  |
| 0.032 (≈ 0.124 µM) | COc1ccc(-c2snnc2-c2ccco2)cc1 | 3.1 |  |  |  |
| 0.003 (≈ 0.0112 µM) | COc1ccc(-c2snnc2-c2ccccc2)cc1 | 31.3 | 56.8 | 50 | 32.4 |
| 3.2 (≈ 9.86 µM) | CCNc1ccc(-c2nnsc2-c2ccc(NCC)cc2)cc1 | 0.03 |  |  |  |
| 3.2 (≈ 13.4 µM) | c1ccc(-c2nnsc2-c2ccccc2)cc1 | 0.03 |  |  |  |

Source: ChEMBL document CHEMBL1122973, “Synthesis and platelet aggregation inhibitory activity of 4,5-bis(substituted)-1,2,3-thiadiazoles” (J Med Chem, 1985)
